Experimental data from ChEMBL document CHEMBL1137768, “Synthesis and in vitro anti Mycobacterium tuberculosis activity of a series of phthalimide derivatives” (Bioorg Med Chem, 2009).
In brackets after ≈: the same amount, converted by molar mass.

Columns and labels:
J774 = test: Cytotoxicity against mouse J774 cells after 24 hrs; type: cell-based; conditions: J774, 24 h
Procedure, shortened: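 J774 cells kept in RPMI with 10% FBS at 37 °C, 5% CO2, then seeded and allowed to adhere for 24 h. Exposed 24 h to compound at 625 down to 0.6 (twofold series). Resazurin added for 6 h and fluorescence read at 530/590 nm. IC50 taken as concentration giving 50% viability relative to control.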

[1] = tested on: Mycobacterium tuberculosis; test: Antimycobacterial activity against Mycobacterium tuberculosis H37Rv ATCC 27294 after 7 days by Microplate Alamar blue assay; type: functional; conditions: H37Rv ATCC 27294, 168 h
Procedure, shortened: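 DMSO stocks diluted in Middlebrook 7H9 with OADC to final 0.15–250 µg/mL. Inoculum matched to McFarland No. 1, diluted 1:25, then added with compound in 96-well plates. Triplicates incubated 7 days at 37 °C, then resazurin added. Fluorescence read at 530/590 nm. MIC = lowest concentration giving 90% growth inhibition. Isoniazid standard run each time.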

Compound | IC50 (J774) [µg/mL] | MIC [1] [µg/mL]
O=C(NN1C(=O)c2ccccc2C1=O)c1ccncc1 | 625 (≈ 2340 µM) | 5 (≈ 18.7 µM)
Cc1ccnc(NS(=O)(=O)c2ccc(N3C(=O)c4ccccc4C3=O)cc2)n1 | – | > 250
COc1cnc(NS(=O)(=O)c2ccc(N3C(=O)c4ccccc4C3=O)cc2)nc1 | – | > 250
Cc1cc(NS(=O)(=O)c2ccc(N3C(=O)c4ccccc4C3=O)cc2)no1 | – | 125 (≈ 326 µM)
Nc1ccc(S(=O)(=O)c2ccc(N3C(=O)c4ccccc4C3=O)cc2)cc1 | 312 (≈ 826 µM) | 7.8 (≈ 20.6 µM)
O=C1c2ccccc2C(=O)N1c1ccc(S(=O)(=O)Nc2ccccn2)cc1 | – | > 250
O=C1c2ccccc2C(=O)N1c1ccc(S(=O)(=O)Nc2ncccn2)cc1 | 312 (≈ 822 µM) | 3.9 (≈ 10.3 µM)
Cc1cc(C)nc(NS(=O)(=O)c2ccc(N3C(=O)c4ccccc4C3=O)cc2)n1 | – | > 250
O=C1c2ccccc2C(=O)N1c1ccc(S(=O)(=O)c2ccc(N3C(=O)c4ccccc4C3=O)cc2)cc1 | – | > 250
NS(=O)(=O)c1ccc(N2C(=O)c3ccccc3C2=O)cc1 | – | > 250
N=C(N)NS(=O)(=O)c1ccc(N2C(=O)c3ccccc3C2=O)cc1 | – | 125 (≈ 363 µM)
NNC(=O)c1ccncc1 [ISONIAZID] | – | 0.02 (≈ 0.146 µM)
